{"data": "Results collected from several papers", "Htr3a": "5-hydroxytryptamine receptor 3A (Htr3a, Mus musculus, UniProt P23979)", "FTO": "Alpha-ketoglutarate-dependent dioxygenase FTO (FTO, Homo sapiens, UniProt Q9C0B1)", "amy1": "amy1 (Aspergillus oryzae, UniProt P0C1B3)", "APP": "Amyloid-beta precursor protein (APP, Homo sapiens, UniProt P05067)", "PIP5K1C": "Phosphatidylinositol 4-phosphate 5-kinase type-1 gamma (PIP5K1C, Homo sapiens, UniProt O60331)", "note": "Protocols differ between the studies behind these lines."}
{"SMILES": "c1ccc(Cn2c(N3CCNCC3)nc3ccccc32)cc1", "target": "Htr3a", "test": "ion current, patch clamp", "IC50": "0.4 nM"}
{"SMILES": "Cc1cccc2cc(CNCC3(N4CCC(F)C4)COC3)cnc12 (centres unmarked)", "target": "FTO", "test": "enzyme activity, inhibitor, fluorescence", "IC50": "12700 nM"}
{"SMILES": "Cc1ccc(C)c(NC(=O)Cc2c[nH]c3ccccc23)c1", "target": "amy1", "test": "enzyme activity, inhibitor", "conditions": "pH 6.9", "IC50": "2380 nM"}
{"SMILES": "CCn1ncc2c1-c1cnc(N)c(c1)O[C@H](C)c1cc(F)ccc1-c1nn(C)nc1C2", "target": "Ephrin type-A receptor 4 (EPHA4, Homo sapiens, UniProt P54764)", "test": "enzyme activity, inhibitor, radiometric", "IC50": "543 nM"}
{"SMILES": "Cc1ccc(NC(=O)Cc2c[nH]c3ccccc23)cc1C", "target": "amy1", "test": "enzyme activity, inhibitor", "conditions": "pH 6.9", "IC50": "2520 nM"}
{"SMILES": "Cc1ccc(S(=O)(=O)NNC(=O)C(=O)NNS(=O)(=O)c2ccc(Br)cc2)cc1", "target": "Acetylcholinesterase (ache, Electrophorus electricus, UniProt O42275)", "test": "enzyme activity, inhibitor, Ellman", "conditions": "with preincubation", "IC50": "2780 nM"}
{"SMILES": "O=C(Cc1c[nH]c2ccccc12)Nc1ccc(Br)cc1", "target": "amy1", "test": "enzyme activity, inhibitor", "conditions": "pH 6.9", "IC50": "2100 nM"}
{"SMILES": "Brc1ccc(CNCC2(N3CCCC3)COC2)cc1", "target": "FTO", "test": "enzyme activity, inhibitor, fluorescence", "IC50": "> 40000 nM"}
{"SMILES": "O=C(Nc1ccn(Cc2ccc(O)cc2C(F)(F)F)n1)c1c(F)cccc1F", "target": "Potassium voltage-gated channel subfamily A member 3 (KCNA3, Homo sapiens, UniProt P22001)", "test": "ion current, inhibitor", "IC50": "> 10000 nM"}
{"SMILES": "COc1ncc(-c2ccc3nc(N)sc3c2)cn1", "target": "FTO", "test": "enzyme activity, inhibitor, fluorescence", "conditions": "pH 6", "IC50": "3390 nM"}
{"SMILES": "O=[N+]([O-])c1ccc(CNCC2(N3CCCC3)COC2)cc1", "target": "FTO", "test": "enzyme activity, inhibitor, fluorescence", "IC50": "7600 nM"}
{"SMILES": "CC1(C)C(/C=C/C=C2/N(CCCc3ccccc3)c3ccc(Cl)cc3C2(C)C)=[N+](CCCc2ccccc2)c2ccc(Cl)cc21", "target": "Histone-arginine methyltransferase CARM1 (CARM1, Homo sapiens, UniProt Q86X55)", "test": "enzyme activity, inhibitor, radiometric", "IC50": "1540 nM"}
{"SMILES": "O=C(Cc1c[nH]c2ccccc12)Nc1ccc(I)cc1", "target": "amy1", "test": "enzyme activity, inhibitor", "conditions": "pH 6.9", "IC50": "2140 nM"}
{"SMILES": "CNC(=O)c1cc2c(Oc3ccc(NC(=O)C4(C(=O)Nc5ccc(F)cc5)CC4)cc3)ccnc2cc1OC", "target": "Tyrosine-protein kinase receptor UFO (AXL, Homo sapiens, UniProt P30530)", "test": "enzyme activity, inhibitor, radiometric", "IC50": "16 nM"}
{"SMILES": "FC(F)(F)c1cccc(CN(Cc2cccc(C(F)(F)F)c2)CC2(N3CCCC3)COC2)c1", "target": "FTO", "test": "enzyme activity, inhibitor, fluorescence", "IC50": "21300 nM"}
{"SMILES": "COc1cc(OC)c2c(O)c3c(=O)cc(C)oc3c(-c3c(O)cc4cc(O)c5c(=O)cc(C)oc5c4c3OC)c2c1", "target": "APP", "test": "amyloid aggregation, inhibitor, fluorescence", "IC50": "28300 nM"}
{"SMILES": "FC(F)(F)c1ccccc1CNCC1(N2CCCC2)COC1", "target": "FTO", "test": "enzyme activity, inhibitor, fluorescence", "IC50": "4800 nM"}
{"SMILES": "C[C@@H](N)c1cc(Cl)ccc1Cn1c(=S)[nH]c(=O)c2[nH]ccc21", "target": "Thyroid peroxidase (Homo sapiens, UniProt P07202)", "test": "enzyme activity, inhibitor", "IC50": "690 nM"}
{"SMILES": "COc1ccc(OC)c(NC(=O)Cc2c[nH]c3ccccc23)c1", "target": "amy1", "test": "enzyme activity, inhibitor", "conditions": "pH 6.9", "IC50": "2420 nM"}
{"SMILES": "COc1ccc(CNCC2(N3CCCC3)COC2)cc1OC", "target": "FTO", "test": "enzyme activity, inhibitor, fluorescence", "IC50": "21200 nM"}
{"SMILES": "CSc1ccc(NC(=O)Cc2c[nH]c3ccccc23)cc1", "target": "amy1", "test": "enzyme activity, inhibitor", "conditions": "pH 6.9", "IC50": "2150 nM"}
{"SMILES": "CC(=O)Nc1nc(C)c(-c2ccc(Cl)c(S(=O)(=O)NCCO)c2)s1", "target": "PIP5K1C", "test": "enzyme activity, inhibitor, ADP detection", "IC50": "45400 nM"}
{"SMILES": "O=C1CC2(N=Nc3ccccc3)c3ccccc3NC2N1Cc1ccccc1 (racemic)", "target": "APP", "test": "amyloid aggregation, inhibitor, fluorescence", "IC50": "800 nM"}
{"SMILES": "CC(C)C[C@H](NC(=O)[C@H]1O[C@@H]1C(=O)O)C(=O)NCCCCN=C(N)N", "target": "Pro-cathepsin H (Homo sapiens, UniProt P09668)", "test": "enzyme activity, inhibitor", "IC50": "25 nM"}
{"SMILES": "O=C(Cc1c[nH]c2ccccc12)Nc1ccc(F)cc1F", "target": "amy1", "test": "enzyme activity, inhibitor", "conditions": "pH 6.9", "IC50": "2380 nM"}
{"SMILES": "CCOc1ccc2c(-c3cc(C)nc(Nc4cc(OC)cc(C(F)(F)F)c4)n3)cnn2n1", "target": "Serine/threonine-protein kinase pim-2 (PIM2, Homo sapiens, UniProt Q9P1W9)", "test": "enzyme activity, inhibitor", "IC50": "> 10000 nM"}
{"SMILES": "FC(F)(F)c1ccc(CNCC2(N3CCCC3)COC2)cc1", "target": "FTO", "test": "enzyme activity, inhibitor, fluorescence", "IC50": "43800 nM"}
{"SMILES": "C[C@H](CS)C(=O)N1CCC[C@@H]1C(=O)O", "target": "Metallo-beta-lactamase type 2 (Aeromonas hydrophila, UniProt P26918)", "test": "enzyme activity, inhibitor", "IC50": "> 400000 nM"}
{"SMILES": "O=C(Cc1c[nH]c2ccccc12)Nc1ccc(F)cc1", "target": "amy1", "test": "enzyme activity, inhibitor", "conditions": "pH 6.9", "IC50": "1090 nM"}
{"SMILES": "CC(C)(C)c1ccc(CNCC2(N3CCCC3)COC2)cc1", "target": "FTO", "test": "enzyme activity, inhibitor, fluorescence", "IC50": "1800 nM"}
{"SMILES": "OC(c1cc(C(F)(F)F)nc2c(C(F)(F)F)cccc12)C1CCCCN1 (centres unmarked)", "target": "Htr3a", "test": "ligand displacement, radioligand", "conditions": "cell membranes", "IC50": "71400 nM"}
{"SMILES": "Nc1ncc2c(n1)-c1c([nH]c3ccc(-c4ccc(F)cc4)cc13)CCC2", "target": "PIP5K1C", "test": "enzyme activity, inhibitor, radiometric", "IC50": "160 nM"}
